Test [1] has as its target T1, NAD-dependent protein deacetylase sirtuin-2 (Homo sapiens) (UniProt Q8IXJ6).
T1 sequence (whole entry): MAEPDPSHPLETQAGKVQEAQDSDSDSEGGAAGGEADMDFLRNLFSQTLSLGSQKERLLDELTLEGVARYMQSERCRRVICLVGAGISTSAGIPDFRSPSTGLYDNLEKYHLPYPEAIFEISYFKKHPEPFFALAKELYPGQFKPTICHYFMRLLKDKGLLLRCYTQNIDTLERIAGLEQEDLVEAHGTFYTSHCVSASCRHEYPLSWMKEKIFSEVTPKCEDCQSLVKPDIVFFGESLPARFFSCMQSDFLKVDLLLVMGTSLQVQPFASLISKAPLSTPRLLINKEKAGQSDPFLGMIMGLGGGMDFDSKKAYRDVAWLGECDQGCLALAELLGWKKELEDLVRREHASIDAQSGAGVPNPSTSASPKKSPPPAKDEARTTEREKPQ
Nature of the test: Inhibition of recombinant N-terminal tagged human SIRT2 expressed in Escherichia coli at 100 uM using Fluor De Lys SIRT2 as substrate preincubated for 30 mins followed by substrate addition and measured after 1 hr in presence of NAD+ by fluorescence assay relative to control. The note with it: time 90.0 min. In short, it runs like this:
(§1)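 Human recombinant SIRT enzyme and compound (1% v/v final DMSO) in SIRT assay buffer were preincubated at 37 °C for 30 min. NAD⁺ and Fluor de Lys deacetylase substrate were then added. Fluorescence was read at excitation 360 nm, emission 460 nm. % inhibition was taken from inhibited wells relative to control wells.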

The target in test [2] is T2, NAD-dependent protein deacetylase sirtuin-1 (Homo sapiens) (UniProt Q96EB6).
T2 sequence (whole entry): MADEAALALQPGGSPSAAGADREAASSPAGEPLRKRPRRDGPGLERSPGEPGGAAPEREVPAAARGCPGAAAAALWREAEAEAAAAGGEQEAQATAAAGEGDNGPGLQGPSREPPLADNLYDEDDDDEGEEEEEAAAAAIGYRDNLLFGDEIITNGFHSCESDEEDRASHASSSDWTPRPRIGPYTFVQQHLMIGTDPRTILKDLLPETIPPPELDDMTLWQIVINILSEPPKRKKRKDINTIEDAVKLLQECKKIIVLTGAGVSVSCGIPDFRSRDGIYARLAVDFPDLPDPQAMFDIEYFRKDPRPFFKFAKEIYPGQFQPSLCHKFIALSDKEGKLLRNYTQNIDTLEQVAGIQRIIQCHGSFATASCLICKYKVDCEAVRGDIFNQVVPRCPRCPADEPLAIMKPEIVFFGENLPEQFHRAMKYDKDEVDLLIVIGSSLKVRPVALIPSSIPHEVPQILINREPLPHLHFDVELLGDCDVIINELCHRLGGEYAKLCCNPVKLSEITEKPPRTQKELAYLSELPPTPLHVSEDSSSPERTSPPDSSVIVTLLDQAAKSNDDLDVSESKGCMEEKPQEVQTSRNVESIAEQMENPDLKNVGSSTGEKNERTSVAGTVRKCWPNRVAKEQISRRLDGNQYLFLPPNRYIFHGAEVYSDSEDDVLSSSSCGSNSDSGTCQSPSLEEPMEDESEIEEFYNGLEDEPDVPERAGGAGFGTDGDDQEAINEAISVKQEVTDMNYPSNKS
Nature of the test: Inhibition of recombinant N-terminal tagged human SIRT1 expressed in Escherichia coli at 100 uM using Fluor De Lys SIRT1 as substrate preincubated for 30 mins followed by substrate addition and measured after 1 hr in presence of NAD+ by fluorescence assay relative to control. To be noted: time 90.0 min. In short, it runs like this: as §1

Test [3] deals with MCF7. Nature of the test: Cytotoxicity against human MCF7 cells assessed as reduction in cell viability measured after 72 hrs by MTT assay. It counts as functional, cell-based. To be noted: MCF7, 72 h. Put shortly: (§2)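 MCF-7 cells were grown in DMEM with 10% FBS and 1% penicillin–streptomycin to 70% confluency. 180 µl of a 5 × 10⁴ cells/ml suspension was seeded per well and held 24 h at 37 °C in 5% CO₂. Cells were exposed to 1, 10, 25, 50, 100 or 200 µM, then treated with MTT (5 mg/ml) for 4 h and read at 540 nm. Untreated cells served as control. Done in triplicate; IC50 from linear regression of concentration vs % viable cells.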
In general terms: Tetrazolium dyes change colour on reduction, which living cells bring about.

Test [4] has as its system MCF7. Nature of the test: Cytotoxicity against human MCF7 cells assessed as reduction in cell viability measured after 48 hrs by MTT assay. In kind it is functional, cell-based. The note with it: MCF7, 48 h. Put shortly: as §2
Test [5] deals with T3, NAD-dependent protein deacetylase sirtuin-3, mitochondrial (Homo sapiens) (UniProt Q9NTG7).
T3 sequence (whole entry): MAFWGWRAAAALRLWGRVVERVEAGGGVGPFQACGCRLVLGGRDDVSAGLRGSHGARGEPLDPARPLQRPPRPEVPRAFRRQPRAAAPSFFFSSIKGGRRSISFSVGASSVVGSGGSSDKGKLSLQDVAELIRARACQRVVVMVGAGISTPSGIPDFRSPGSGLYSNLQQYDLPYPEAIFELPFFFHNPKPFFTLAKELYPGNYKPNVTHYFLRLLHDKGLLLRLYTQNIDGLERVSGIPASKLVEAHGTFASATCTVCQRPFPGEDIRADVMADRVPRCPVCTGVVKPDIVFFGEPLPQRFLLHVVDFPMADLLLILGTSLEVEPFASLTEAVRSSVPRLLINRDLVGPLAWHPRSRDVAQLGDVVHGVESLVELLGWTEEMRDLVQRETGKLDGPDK
Nature of the test: Inhibition of recombinant N-terminal tagged human SIRT3 (102 to 399 residues) expressed in Escherichia coli at 300 uM using Fluor De Lys SIRT2 as substrate preincubated for 30 mins followed by substrate addition and measured after 1 hr in presence of NAD+ by fluorescence assay relative to control. To be noted: time 90.0 min. In short, it runs like this: as §1

Test [6] addresses T1, NAD-dependent protein deacetylase sirtuin-2 (Homo sapiens). Nature of the test: Inhibition of recombinant N-terminal tagged human SIRT2 expressed in Escherichia coli at 300 uM using Fluor De Lys SIRT2 as substrate preincubated for 30 mins followed by substrate addition and measured after 1 hr in presence of NAD+ by fluorescence assay relative to control. The note with it: time 90.0 min. In short, it runs like this:
as §1

Test [7] addresses T2, NAD-dependent protein deacetylase sirtuin-1 (Homo sapiens). Nature of the test: Inhibition of recombinant N-terminal tagged human SIRT1 expressed in Escherichia coli at 300 uM using Fluor De Lys SIRT1 as substrate preincubated for 30 mins followed by substrate addition and measured after 1 hr in presence of NAD+ by fluorescence assay relative to control. The note with it: time 90.0 min. Put shortly: as §1

A value given as a limit tells only on which side of the number the result lay.

As a reminder, the inhibition is the percentage by which the read-out fell short of the control. By IC50 is commonly meant the concentration needed to halve the response being measured.

Turning to `CC(=O)c1ccc(NC(=O)c2cccc(Oc3ccccc3)c2)cc1`, the inhibition in test [1] worked out at 11.1%.

As for `O=C(Nc1ccc2ccccc2c1)c1cccc(Oc2ncccn2)c1`, the inhibition in test [1] was 17.1%; in test [2], 36.1%.

Take `O=C(c1cccc(Oc2ccccc2)c1)N1CCc2ccccc2C1`: the inhibition in test [1] is 10.8%; in test [2], 56.5%. The half-maximal inhibitory concentration (IC50) stood at 147 µM in test [3] and 159 µM in test [4].

`ON=C(c1cccc(Oc2ccccc2)c1)N1CCc2ccccc2C1`: the inhibition in test [1] came out at 51.6%; in test [2], 47.2%. In addition, the values for the IC50 in test [3] and in test [4] were 33.1 µM and 41.1 µM, respectively.

With `Cc1ccc(C(=O)Nc2ccc(S(=O)(=O)O)c3cc(S(=O)(=O)O)cc(S(=O)(=O)O)c23)cc1NC(=O)c1cccc(NC(=O)Nc2cccc(C(=O)Nc3cc(C(=O)Nc4ccc(S(=O)(=O)O)c5cc(S(=O)(=O)O)cc(S(=O)(=O)O)c45)ccc3C)c2)c1`, the inhibition in test [1] came to 98.4%.

With `O=C(c1ccc(Oc2ccccc2)cc1)N1CCc2ccccc2C1`, the inhibition in test [2] was 21.5%.

With `NC(=O)c1ccc(NC(=O)c2ccc(Oc3ccccc3)cc2)cc1`, the inhibition in test [2] was 46%. For the same molecule, the IC50 was determined as 356 µM in test [3] and 524 µM in test [4].

Regarding `CC(=O)c1ccc(NC(=O)c2ccc(Oc3ccccc3)cc2)cc1`, the inhibition in test [2] was 36.1%.

For `CC(C)N1CCN(C(=O)c2cccc(Oc3ccccc3)c2)CC1`, in test [2], the inhibition worked out at 48.1%. The IC50 in test [3] turned out to be 321 µM; in test [4], 465 µM.

Regarding `Cc1ccc(Oc2cccc(C(=O)N[C@@H](C)c3ccccc3)c2)nn1`, the inhibition in test [5] was 18.2%; in test [6], 42.5%; in test [7] it was 31.4%. Moreover, the IC50 in test [3] is greater than 1000 µM; in test [4], 328 µM.

The values are drawn from ChEMBL document CHEMBL4680326, “Hit-to-lead optimization on aryloxybenzamide derivative virtual screening hit against SIRT” (Bioorg Med Chem, 2021).
